# Shown are actives, neighbours in structure and some others; about 2.7% of the full set was active somewhere.
# ABHD4 inh = ABHD4 (mouse) inhibition, primary FP screen | Q8VD66 | purified mABHD4, FP-Rh probe fluorescence polarization | inhibition, % at 8.92 µM | 0.54% of 370,000 active | AID 720543;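 active = inhibition exceeding the mean over every tested compound plus 3 SD, cut at about 30% in these data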
#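 assay system = mABHD4 protein | compound dosing = single nominal dose of 8.92 µM, 0.89% DMSO final | read-out basis = percent inhibition of probe binding, normalized to plate controls | schedule = Enzyme–compound pre-incubation 45 min, then probe 60 min, both 25 °C | detection = fluorescence polarization, excitation 525 nm, emission 598 nm, BODIPY TMR filters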
# SIAE primary = human SIAE inhibition, primary screen; Q9HAT2; SIAE FP-Rh probe binding, fluorescence polarization; inhibition, % at 9.66 µM; 0.69% of 370,000 active; AID 1053197;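 active = inhibition above a cutoff: mean of compounds within the control limits plus 3 SD of those, cut at about 17% in these data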
# PRMT1 FP inh = blocks human protein arginine methyltransferase 1. 1.3% of 370,000 active. inhibition, % at 2.79 µM. recombinant PRMT1, activity-based probe fluorescence polarization. AID 652257;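 active = inhibition above about 21% made by adding two undisclosed values, limit read from the data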
# Target sequence (Q99873 whole entry, looked up): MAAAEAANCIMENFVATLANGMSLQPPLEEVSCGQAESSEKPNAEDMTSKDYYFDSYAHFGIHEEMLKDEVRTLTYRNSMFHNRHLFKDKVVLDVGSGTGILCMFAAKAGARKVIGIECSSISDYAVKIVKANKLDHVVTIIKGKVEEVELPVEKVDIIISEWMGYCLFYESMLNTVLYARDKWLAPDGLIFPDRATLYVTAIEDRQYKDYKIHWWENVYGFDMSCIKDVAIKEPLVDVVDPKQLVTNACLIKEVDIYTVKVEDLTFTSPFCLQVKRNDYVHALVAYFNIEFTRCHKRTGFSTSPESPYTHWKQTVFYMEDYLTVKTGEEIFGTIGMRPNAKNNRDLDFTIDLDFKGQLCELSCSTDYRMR
# TCR CD3 inh = inhibitors of human TCR-CD3 interaction. TAMRA-labeled TCR probe fluorescence, biochemical. inhibition, % at 9.4 µM. 0.37% of 360,000 active. AID 651800; in the data active = inhibition above about 19%;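 also: recombinant mutant TCR 2C K166C tagged with TAMRA read by polarization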
# HTRA1 inhibitor = inhibitors of human serine peptidase HTRA1. inhibition, % at 5.96 µM. 0.5% of 340,000 active. recombinant HTRA1, FP-rhodamine activity-based probe, fluorescence polarization; in the data active = inhibition above about 36%
# Hits are given with their value; – = inactive; · = no result given.
SMILES,ABHD4 inh,SIAE primary,PRMT1 FP inh,TCR CD3 inh,HTRA1 inhibitor
CC(NCCN(C)C)C1CCC2C3CCc4cc(O)ccc4C3CCC12C (centres undefined),–,–,–,–,–
O=C(Nc1cccc(Cl)c1)Nc1cc(S(=O)(=O)N2CCCCC2)ccc1Cl,–,–,–,84.8,–
Cc1ccc2c(c1)N(C(=O)CSc1nncn1C)C(C)(C)c1ssc(=S)c1-2,–,–,29.2,–,–
Cc1ccc(OC(=O)COc2ccccc2C)c(-n2nc3ccccc3n2)c1,–,–,23.6,–,–
O=C(CSc1nnc(-c2cccnc2)o1)Nc1cccc(Cl)c1,–,–,–,–,–
O=C1C(c2ccccc2)CN1Cc1ccccc1 (centres undefined),–,–,–,–,·
COc1cccc(CN(C(=O)c2ccco2)C(C(=O)NC2CCCC2)c2cccnc2)c1 (centres undefined),–,135.3,–,–,–
Cc1cc(C(=O)NCc2cccs2)c(C)o1,–,–,21,–,–
Cc1cc(C(=O)Nc2ccccc2C)c2ccccc2n1,–,–,–,–,–
Oc1ccc(N2CCN(C(c3cccs3)c3nnnn3CCc3ccccc3)CC2)cc1 (centres undefined),–,–,21.7,–,–
Cc1cnc(C(=O)OCC(=O)Nc2ccc(Br)c(C)c2)cn1,–,–,–,–,–
Cc1cccc(N(CC(=O)N/N=C/c2ccc(C(=O)O)cc2)S(=O)(=O)c2ccccc2)c1C,–,–,–,–,·
Cc1nc2sc(C(c3ccco3)N3CCN(C(c4ccccc4)c4ccccc4)CC3)c(O)n2n1 (centres undefined),–,–,23.9,–,–
C=CCNc1cccc2c1S(=O)(=O)N[C@@H](Cc1ccccc1)CO2,–,–,–,–,·
CCc1ccc([C@@H]2C[C@H]3[C@@H](CN2S(=O)(=O)c2ccc(C)cc2)C(=O)C[C@@H](c2cccc(Cl)c2)N3S(=O)(=O)c2ccc(C)cc2)cc1,–,–,–,–,–
COc1ccc(Cc2c(C3CCCCC3)nc3c(Cl)cc(C(F)(F)F)cn23)c(C)c1,–,–,–,–,·
CC=CCn1c(SCc2ccccc2)nc2c1c(=O)[nH]c(=O)n2C,–,–,24.0,–,·
c1ccc(CNc2c(-c3cccc(SC4CCCCC4)c3)nc3ccccn23)cc1,–,–,–,–,–
O=C1/C(=C/Nc2ccc3c(c2)OCO3)CCc2ccccc21,–,–,23,–,–
O=C(Nc1ccc(Cl)cc1)Nc1ccccc1Sc1ncc([N+](=O)[O-])s1,–,–,50,–,–
O=C(CSc1c2c(nc3cc(Cl)ccc13)CCCC2)NCc1ccco1,–,–,23.2,–,–
O=C(O)c1ccc(S(=O)(=O)/N=C2\C=C(Nc3ccccc3F)C(=O)c3ccccc32)cc1,58,–,–,–,–
CCN(CC(=O)NCc1cccs1)CC(=O)Nc1ccc(C(N)=O)cc1,–,–,–,–,–
O=C(NNc1nc2ccccc2s1)Nc1ccc(Cl)c(Cl)c1,–,–,22.8,–,–
COc1ccc(-c2cc(C(F)(F)F)n3nc(C(=O)Nc4cc(C)on4)cc3n2)cc1OC,–,18.1,–,–,–
SMILES,ABHD4 inh,SIAE primary,PRMT1 FP inh,TCR CD3 inh,HTRA1 inhibitor
CCOc1ccc(N)c(SSc2cc(OCC)ccc2N)c1,–,–,86.0,–,–
Cc1ccc(-c2csc(=S)[nH]2)cc1,–,–,22.4,–,–
N#CCS(=O)(=O)c1cccc[n+]1[O-],–,–,–,–,·
CCC(C)(C)n1nnnc1C(c1cc2cc(C)ccc2[nH]c1=O)N1CCCc2ccccc21 (centres undefined),–,–,30,–,–
Cn1c2ccc(F)cc2c2ncn(Cc3ccco3)c(=O)c21,–,–,21.9,–,–
COc1ccc2[nH]c3c(c2c1)CCN1C(=O)C(CC(=O)NC/C=C(\C)CCC=C(C)C)C[C@H](C(=O)N(C(C)C)C(C)C)[C@@]31C (some centres undefined),–,–,–,–,–
O=C(N/N=C/c1cc2c(c([N+](=O)[O-])c1)OCO2)c1ccncc1,–,–,–,–,–
Cc1c(C(=O)NNc2cc(=O)n(C)c(=O)n2C)cccc1[N+](=O)[O-],–,–,23.3,–,–
Cn1nnc2sc3c(c2c1=O)CCCC3,–,–,22.4,–,–
CCCN1CCN(C(=O)c2oc3ccccc3c2NC(=O)COc2ccc(OC)cc2)CC1,–,–,–,–,–
Cc1ccc(N2C(=O)c3cccc4c(C(=O)O)ccc(c34)C2=O)cc1,–,–,–,–,·
O=S(=O)(Nc1cc2nc3ccccc3nc2n1Cc1ccccc1)c1ccc(Cl)cc1,–,30.1,–,–,–

# From PubChem BioAssay
